In ChEMBL document CHEMBL1212777, “Novel VIM metallo-beta-lactamase variant from clinical isolates of Enterobacteriaceae from Algeria” (2010):
Converted amounts (≈) assume the structure as drawn.

Experiments:
Format in all cases: functional
[1] = test system: Escherichia coli; experiment: Antimicrobial activity against Escherichia coli harbouring plasmidBK-CMV expressing beta-lactamase VIM-19 […] in presence of 0.4 mM EDTA
[2] = test system: Klebsiella pneumoniae; experiment: Antimicrobial activity against Klebsiella pneumoniae 2878 strain expressing beta-lactamase VIM-19 by microdilution method
Outline: (§1)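 Clinical isolates from intensive care patients. MICs by dilution on Mueller-Hinton agar, inoculum 10^4 CFU per spot, read after growth and interpreted by CA-SFM guidelines. Where the line names an inhibitor, it was held at a fixed level: clavulanic acid 2 μg/ml, tazobactam 4 μg/ml, or EDTA 0.4 mM.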

[3] = test system: Escherichia coli; experiment: Antimicrobial activity against Escherichia coli DH5alpha harbouring plasmid BK-VIM-19 expressing beta-lactamase VIM-19 by microdilution method
Outline: (§2)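 MIC by dilution on Mueller-Hinton agar, inoculum 10^4 CFU per spot, interpreted by CA-SFM guidelines. Inhibitor combinations where tested: clavulanic acid 2 μg/ml, tazobactam 4 μg/ml, EDTA 0.4 mM. Transconjugants came from rifampin-resistant E. coli C600 selected on rifampin 300 μg/ml plus cefotaxime 0.5 μg/ml. Transformants came from electroporation into E. coli DH5α selected on cefotaxime 0.5 μg/ml.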

[4] = test system: Escherichia coli; experiment: Antimicrobial activity against Escherichia coli DH5alpha 2878 transformant expressing beta-lactamase VIM-19 by microdilution method; outline: as §2
[5] = test system: Escherichia coli; experiment: Antimicrobial activity against Escherichia coli 138 expressing beta-lactamase VIM-19 by microdilution method; outline: as §1
[6] = test system: Escherichia coli; experiment: Antimicrobial activity against Escherichia coli DH5alpha harbouring plasmid BK-VIM-19 expressing beta-lactamase VIM-19 by microdilution method in presence of 0.4 mM EDTA; outline: as §2
[7] = test system: Klebsiella pneumoniae; experiment: Antimicrobial activity against Klebsiella pneumoniae 6828 strain expressing beta-lactamase VIM-19 by microdilution method in presence of 0.4 mM EDTA; outline: as §1
[8] = test system: Escherichia coli; experiment: Antimicrobial activity against Escherichia coli C600 2878 transconjugate expressing beta-lactamase VIM-19 by microdilution method; outline: as §2
[9] = test system: Providencia stuartii; experiment: Antimicrobial activity against Providencia stuartii 6858 strain expressing beta-lactamase VIM-19 by microdilution method in presence of 0.4 mM EDTA; outline: as §1
[10] = test system: Escherichia coli; experiment: Antimicrobial activity against Escherichia coli DH5alpha 2878 transformant expressing beta-lactamase VIM-19 by microdilution method in presence of 0.4 mM EDTA; outline: as §2
[11] = test system: Escherichia coli; experiment: Antimicrobial activity against Escherichia coli C600 2878 transconjugate expressing beta-lactamase VIM-19 by microdilution method in presence of 0.4 mM EDTA
Outline: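 Rifampin-resistant E. coli C600 recipient mated with the clinical strain. Transconjugants were selected on agar with rifampin 300 μg/ml plus cefotaxime 0.5 μg/ml. MICs by dilution on Mueller-Hinton agar, inoculum 10^4 CFU per spot, CA-SFM interpretation. Inhibitor at a fixed level: clavulanic acid 2 μg/ml or EDTA 0.4 mM.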

[12] = test system: Escherichia coli; experiment: Antimicrobial activity against Escherichia coli 2603 strain expressing beta-lactamase VIM-19 by microdilution method in presence of 0.4 mM EDTA; outline: as §1
[13] = test system: Klebsiella pneumoniae; experiment: Antimicrobial activity against Klebsiella pneumoniae 6828 strain expressing beta-lactamase VIM-19 by microdilution method; outline: as §1
[14] = test system: Escherichia coli; experiment: Antimicrobial activity against Escherichia coli harbouring plasmid BK-CMV expressing beta-lactamase VIM-19 by microdilution method; outline: as §2
[15] = test system: Escherichia coli; experiment: Antimicrobial activity against Escherichia coli 138 expressing beta-lactamase VIM-19 by microdilution method in presence of 0.4 mM EDTA; outline: as §2
[16] = test system: Providencia stuartii; experiment: Antimicrobial activity against Providencia stuartii 6858 strain expressing beta-lactamase VIM-19 by microdilution method; outline: as §1
[17] = test system: Escherichia coli; experiment: Antimicrobial activity against Escherichia coli 2603 strain expressing beta-lactamase VIM-19 by microdilution method; outline: as §1
[18] = test system: Klebsiella pneumoniae; experiment: Antimicrobial activity against Klebsiella pneumoniae 2878 strain expressing beta-lactamase VIM-19 […] in presence of 0.4 mM EDTA

Structure (SMILES) | MIC [1] [µg/mL] | MIC [2] [µg/mL] | MIC [3] [µg/mL] | MIC [4] [µg/mL] | MIC [5] [µg/mL] | MIC [6] [µg/mL] | MIC [7] [µg/mL] | MIC [8] [µg/mL] | MIC [9] [µg/mL] | MIC [10] [µg/mL] | MIC [11] [µg/mL] | MIC [12] [µg/mL] | MIC [13] [µg/mL] | MIC [14] [µg/mL] | MIC [15] [µg/mL] | MIC [16] [µg/mL] | MIC [17] [µg/mL] | MIC [18] [µg/mL]
C[C@@H](O)[C@H]1C(=O)N2C(C(=O)O)=C(S[C@@H]3CN[C@H](C(=O)Nc4cccc(C(=O)O)c4)C3)[C@H](C)[C@H]12 | < 0.12 | 64 (≈ 135 µM) | 4 (≈ 8.41 µM) | 8 (≈ 16.8 µM) | 32 (≈ 67.3 µM) | < 0.12 | < 0.12 | 1 (≈ 2.1 µM) | < 0.12 | < 0.12 | < 0.12 | < 0.12 | 16 (≈ 33.6 µM) | < 0.12 | 0.25 | 32 (≈ 67.3 µM) | 16 (≈ 33.6 µM) | 0.25
CO/N=C(\C(=O)N[C@@H]1C(=O)N2C(C(=O)[O-])=C(C[N+]3(C)CCCC3)CS[C@H]12)c1csc(N)n1 |  | 64 (≈ 133 µM) |  | 4 (≈ 8.32 µM) | 64 (≈ 133 µM) |  |  |  |  |  |  |  | 4 (≈ 8.32 µM) | < 0.12 |  | 2 (≈ 4.16 µM) | 4 (≈ 8.32 µM) | 
C[C@H]1[C@H](NC(=O)/C(=N\OC(C)(C)C(=O)O)c2csc(N)n2)C(=O)N1S(=O)(=O)O [AZTREONAM] |  | 16 (≈ 36.7 µM) |  | 16 (≈ 36.7 µM) | 128 (≈ 294 µM) |  | 8 |  |  | 16 | 4 | 64 | 8 (≈ 18.4 µM) |  | 128 | 2 (≈ 4.59 µM) | 64 (≈ 147 µM) | 16
CO/N=C(\C(=O)N[C@@H]1C(=O)N2C(C(=O)O)=C(COC(C)=O)CS[C@H]12)c1csc(N)n1 [CEFOTAXIME] | 0.06 | 256 (≈ 562 µM) | 128 (≈ 281 µM) | 256 (≈ 562 µM) | 512 (≈ 1120 µM) | 0.06 | 4 | 64 (≈ 141 µM) | 2 | 1 | 1 | 4 | 128 (≈ 281 µM) | 0.06 (≈ 0.132 µM) | 32 | 128 (≈ 281 µM) | 256 (≈ 562 µM) | 4
CO[C@@]1(NC(=O)Cc2cccs2)C(=O)N2C(C(=O)O)=C(COC(N)=O)CS[C@@H]21 [CEFOXITIN] |  | 512 (≈ 1200 µM) | 128 (≈ 299 µM) | 256 (≈ 599 µM) | 512 (≈ 1200 µM) |  |  | 128 (≈ 299 µM) |  |  |  |  | 128 (≈ 299 µM) | 4 (≈ 9.36 µM) |  | 128 (≈ 299 µM) | 512 (≈ 1200 µM) | 
CC(C)(O/N=C(\C(=O)N[C@@H]1C(=O)N2C(C(=O)[O-])=C(C[n+]3ccccc3)CS[C@H]12)c1csc(N)n1)C(=O)O [CEFTAZIDIME] | 0.12 | 128 (≈ 234 µM) | 32 (≈ 58.5 µM) | 128 (≈ 234 µM) | 512 (≈ 937 µM) | 0.12 | 8 | 32 (≈ 58.5 µM) | 4 | 8 |  | 16 | 64 (≈ 117 µM) | 0.12 (≈ 0.22 µM) | 128 | 64 (≈ 117 µM) | 128 (≈ 234 µM) | 8
CO/N=C(\C(=O)N[C@@H]1C(=O)N2C(C(=O)O)=C(COC(N)=O)CS[C@H]12)c1ccco1 [CEFUROXIME] |  | 1020 (≈ 2410 µM) | 1020 (≈ 2410 µM) | 1020 (≈ 2410 µM) | > 1020 |  |  | 512 (≈ 1210 µM) |  |  |  |  | 1020 (≈ 2410 µM) | 4 (≈ 9.43 µM) |  | 1020 (≈ 2410 µM) | > 1020 | 
CC(=O)OCC1=C(C(=O)O)N2C(=O)[C@@H](NC(=O)Cc3cccs3)[C@H]2SC1 [CEPHALOTHIN] |  | > 2050 | 1020 (≈ 2580 µM) | 2050 (≈ 5170 µM) | > 2050 |  |  | 1020 (≈ 2580 µM) |  |  |  |  | 2050 (≈ 5170 µM) | 4 (≈ 10.1 µM) |  | > 2050 | 2050 (≈ 5170 µM) | 
C[C@@H](O)[C@H]1C(=O)N2C(C(=O)O)=C(SCCNC=N)C[C@H]12 [IMIPENEM ANHYDROUS] | < 0.12 | 64 (≈ 214 µM) | 16 (≈ 53.4 µM) | 8 (≈ 26.7 µM) | 32 (≈ 107 µM) | < 0.12 | < 0.12 | 4 (≈ 13.4 µM) | 0.5 | < 0.12 | < 0.12 | 0.25 | 4 (≈ 13.4 µM) |  | 0.5 | 16 (≈ 53.4 µM) | 16 (≈ 53.4 µM) | 0.5
C[C@@H](O)[C@H]1C(=O)N2C(C(=O)O)=C(S[C@@H]3CN[C@H](C(=O)N(C)C)C3)[C@H](C)[C@H]12 [MEROPENEM] | < 0.12 | 32 (≈ 83.4 µM) | 8 (≈ 20.9 µM) | 8 (≈ 20.9 µM) | 16 (≈ 41.7 µM) | < 0.12 | < 0.12 | 1 (≈ 2.61 µM) | < 0.12 | < 0.12 | < 0.12 | < 0.12 | 4 (≈ 10.4 µM) | < 0.12 | < 0.12 | 8 (≈ 20.9 µM) | 8 (≈ 20.9 µM) | < 0.12
CC1(C)S[C@@H]2[C@H](NC(=O)[C@H](C(=O)O)c3ccsc3)C(=O)N2[C@H]1C(=O)O [TICARCILLIN] |  | > 2050 | > 2050 | > 2050 | > 2050 |  |  | > 2050 |  |  |  |  | > 2050 | 2 (≈ 5.2 µM) |  | > 2050 | > 2050 | 
